In ChEMBL document CHEMBL1799942, “Design, synthesis and antifungal activities of novel 1,2,4-triazole derivatives” (2011):
Converted amounts (≈) assume the structure as drawn.

Tests used:
Assay type in all cases: functional
[1] = Antifungal activity against Fonsecaea compacta by micro-broth dilution method
Procedure, shortened: (§1)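 Broth microdilution following the NCCLS yeast reference method (M27-A2), run on clinical isolates of filamentous fungi. Compounds were dissolved in DMSO, serially diluted in growth medium, inoculated and incubated at 35 °C. Growth was read at 7 days. MIC80 is the first well with about 80% less growth than the drug-free well.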

[2] = tested on: Candida parapsilosis; test: Antifungal activity against Candida parapsilosis ATCC 0306392 by micro-broth dilution method; details: Lodderomyces parapsilosis
Procedure, shortened: (§2)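 Micro-broth dilution per NCCLS M27-A2. The C. parapsilosis strain is the ATCC 0306392 quality-control standard tested in each assay; the C. tropicalis strain is a clinical isolate. Compounds were in DMSO, serially diluted in growth medium, inoculated and incubated at 35 °C. MIC80 is the first well with about 80% growth reduction relative to the drug-free well.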

[3] = tested on: Nannizzia gypsea; test: Antifungal activity against Microsporum gypseum after 7 days by micro-broth dilution method; details: 168 h; procedure, shortened: as §1
[4] = tested on: Aspergillus fumigatus; test: Antifungal activity against Aspergillus fumigatus after 7 days by micro-broth dilution method; details: 168 h; procedure, shortened: as §1
[5] = tested on: Cryptococcus neoformans; test: Antifungal activity against Cryptococcus neoformans ATCC BLS108 after 72 hrs by micro-broth dilution method; details: ATCC BLS108, 72 h
Procedure, shortened: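 NCCLS M27-A2 microdilution on the ATCC BLS108 quality-control strain, tested in every assay. Compounds were taken up in DMSO, serially diluted in growth medium, inoculated and incubated at 35 °C. Growth was scored at 72 h. MIC80 is the first well with about 80% lower growth than the drug-free control well.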

[6] = tested on: Candida albicans; test: Antifungal activity against Candida albicans ATCC Y0109 after 24 hrs by micro-broth dilution method; details: ATCC Y0109, 24 h
Procedure, shortened: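 Micro-broth dilution per NCCLS M27-A2 on the quality-control standard strain ATCC Y0109, included in each assay. Compounds were dissolved in DMSO, serially diluted in growth medium, inoculated and incubated at 35 °C, with growth read at 24 h. MIC80 is the first well showing roughly 80% growth reduction versus the drug-free well.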

[7] = tested on: Trichophyton rubrum; test: Antifungal activity against Trichophyton rubrum after 7 days by micro-broth dilution method; details: 168 h; procedure, shortened: as §1
[8] = tested on: Candida tropicalis; test: Antifungal activity against Candida tropicalis by micro-broth dilution method; procedure, shortened: as §2

MIC80 [1] [µg/mL]	MIC80 [2] [µg/mL]	MIC80 [3] [µg/mL]	MIC80 [4] [µg/mL]	MIC80 [5] [µg/mL]	MIC80 [6] [µg/mL]	MIC80 [7] [µg/mL]	MIC80 [8] [µg/mL]	SMILES
0.25 (≈ 0.531 µM)	0.0156 (≈ 0.0332 µM)	0.25 (≈ 0.531 µM)	4 (≈ 8.5 µM)	1 (≈ 2.13 µM)	0.0156 (≈ 0.0332 µM)	0.0625 (≈ 0.133 µM)	0.0156 (≈ 0.0332 µM)	CCC(=O)Nc1ccc(N2CCN(CC(O)(Cn3cncn3)c3ccc(F)cc3F)CC2)cc1 (racemic)
0.25 (≈ 0.516 µM)	0.0156 (≈ 0.0322 µM)	0.0625 (≈ 0.129 µM)	4 (≈ 8.26 µM)	0.25 (≈ 0.516 µM)	0.00097 (≈ 0.002 µM)	0.0625 (≈ 0.129 µM)	0.0625 (≈ 0.129 µM)	CCCC(=O)Nc1ccc(N2CCN(CC(O)(Cn3cncn3)c3ccc(F)cc3F)CC2)cc1 (racemic)
0.25 (≈ 0.516 µM)	0.0156 (≈ 0.0322 µM)	0.0625 (≈ 0.129 µM)	4 (≈ 8.26 µM)	1 (≈ 2.06 µM)	0.0039 (≈ 0.00805 µM)	0.25 (≈ 0.516 µM)	0.0156 (≈ 0.0322 µM)	CC(C)C(=O)Nc1ccc(N2CCN(CC(O)(Cn3cncn3)c3ccc(F)cc3F)CC2)cc1 (racemic)
0.25 (≈ 0.501 µM)	0.0625 (≈ 0.125 µM)	0.25 (≈ 0.501 µM)	1 (≈ 2.01 µM)	0.25 (≈ 0.501 µM)	0.0156 (≈ 0.0313 µM)	0.0625 (≈ 0.125 µM)	0.0625 (≈ 0.125 µM)	CCCCC(=O)Nc1ccc(N2CCN(CC(O)(Cn3cncn3)c3ccc(F)cc3F)CC2)cc1 (racemic)
1 (≈ 1.95 µM)	0.25 (≈ 0.488 µM)	0.0625 (≈ 0.122 µM)	> 64	1 (≈ 1.95 µM)	0.0156 (≈ 0.0304 µM)	0.0625 (≈ 0.122 µM)	0.25 (≈ 0.488 µM)	CCCCCC(=O)Nc1ccc(N2CCN(CC(O)(Cn3cncn3)c3ccc(F)cc3F)CC2)cc1 (racemic)
1 (≈ 2.01 µM)	0.0156 (≈ 0.0313 µM)	0.0156 (≈ 0.0313 µM)	16 (≈ 32.1 µM)	0.25 (≈ 0.501 µM)	0.0156 (≈ 0.0313 µM)	0.0039 (≈ 0.00782 µM)	0.0156 (≈ 0.0313 µM)	CC(C)(C)C(=O)Nc1ccc(N2CCN(CC(O)(Cn3cncn3)c3ccc(F)cc3F)CC2)cc1 (racemic)
0.0625 (≈ 0.119 µM)	0.0156 (≈ 0.0296 µM)	0.0039 (≈ 0.00741 µM)	> 64	0.0625 (≈ 0.119 µM)	0.00097 (≈ 0.00184 µM)	0.0039 (≈ 0.00741 µM)	0.0156 (≈ 0.0296 µM)	CCCCCCC(=O)Nc1ccc(N2CCN(CC(O)(Cn3cncn3)c3ccc(F)cc3F)CC2)cc1 (racemic)
1 (≈ 1.85 µM)	0.0625 (≈ 0.116 µM)	0.0156 (≈ 0.0289 µM)	1 (≈ 1.85 µM)	0.0625 (≈ 0.116 µM)	0.0156 (≈ 0.0289 µM)	0.0625 (≈ 0.116 µM)	0.0625 (≈ 0.116 µM)	CCCCCCCC(=O)Nc1ccc(N2CCN(CC(O)(Cn3cncn3)c3ccc(F)cc3F)CC2)cc1 (racemic)
1 (≈ 1.76 µM)	1 (≈ 1.76 µM)	0.0156 (≈ 0.0274 µM)	1 (≈ 1.76 µM)	0.0625 (≈ 0.11 µM)	0.0156 (≈ 0.0274 µM)	0.0625 (≈ 0.11 µM)	0.25 (≈ 0.44 µM)	CCCCCCCCCC(=O)Nc1ccc(N2CCN(CC(O)(Cn3cncn3)c3ccc(F)cc3F)CC2)cc1 (racemic)
0.25 (≈ 0.419 µM)	0.25 (≈ 0.419 µM)	0.0156 (≈ 0.0261 µM)	1 (≈ 1.68 µM)	0.0625 (≈ 0.105 µM)	0.0625 (≈ 0.105 µM)	0.0625 (≈ 0.105 µM)	1 (≈ 1.68 µM)	CCCCCCCCCCCC(=O)Nc1ccc(N2CCN(CC(O)(Cn3cncn3)c3ccc(F)cc3F)CC2)cc1 (racemic)
4 (≈ 6.13 µM)	1 (≈ 1.53 µM)	0.25 (≈ 0.383 µM)	> 64	16 (≈ 24.5 µM)	0.25 (≈ 0.383 µM)	0.25 (≈ 0.383 µM)	1 (≈ 1.53 µM)	CCCCCCCCCCCCCCCC(=O)Nc1ccc(N2CCN(CC(O)(Cn3cncn3)c3ccc(F)cc3F)CC2)cc1 (racemic)
0.25 (≈ 0.527 µM)	0.0625 (≈ 0.132 µM)	1 (≈ 2.11 µM)	4 (≈ 8.43 µM)	1 (≈ 2.11 µM)	0.0625 (≈ 0.132 µM)	0.25 (≈ 0.527 µM)	0.0625 (≈ 0.132 µM)	CC(=O)Nc1ccc(N2CCN(CC(O)(Cn3cncn3)c3ccc(F)cc3F)CC2)c(F)c1 (racemic)
0.0625 (≈ 0.123 µM)	0.0156 (≈ 0.0307 µM)	0.0156 (≈ 0.0307 µM)	1 (≈ 1.96 µM)	0.0625 (≈ 0.123 µM)	0.0039 (≈ 0.00766 µM)	0.0625 (≈ 0.123 µM)	0.0156 (≈ 0.0307 µM)	O=C(CCl)Nc1ccc(N2CCN(CC(O)(Cn3cncn3)c3ccc(F)cc3F)CC2)c(F)c1 (racemic)

SMILES	MIC80 [1] [µg/mL]	MIC80 [2] [µg/mL]	MIC80 [3] [µg/mL]	MIC80 [4] [µg/mL]	MIC80 [5] [µg/mL]	MIC80 [6] [µg/mL]	MIC80 [7] [µg/mL]	MIC80 [8] [µg/mL]
C[C@@H]1[C@H](O)[C@@H](C)/C=C/C=C/C=C/C=C/C=C/C=C/C=C/[C@H](O[C@@H]2O[C@H](C)[C@@H](O)[C@H](N)[C@@H]2O)C[C@@H]2O[C@](O)(C[C@@H](O)C[C@@H](O)[C@H](O)CC[C@@H](O)C[C@@H](O)CC(=O)O[C@H]1C)C[C@H](O)[C@H]2C(=O)O [AMPHOTERICIN B]	16 (≈ 17.3 µM)	0.0156 (≈ 0.0169 µM)	0.0039 (≈ 0.00422 µM)	4 (≈ 4.33 µM)	1 (≈ 1.08 µM)	1 (≈ 1.08 µM)	1 (≈ 1.08 µM)	0.0625 (≈ 0.0676 µM)
